# Measurements of several laboratories.
# Protocols differ between the studies behind these lines.
# Target: STE20/SPS1-related proline-alanine-rich protein kinase (STK39, Homo sapiens, UniProt Q9UEW8)
Structure (SMILES),assay,conditions,remaining binding [%]
Cc1cnc(Nc2ccc(C(=O)N3CCC(N4CCCC4)CC3)cc2)nc1-c1cc2ccccc2s1,"binding, competition with immobilised ligand",1 µM,53
N#CC1(c2ccccn2)CCN(Cc2cc(C(=O)N3CCCC3)c(=O)n3ccccc23)CC1,"cell-free assay, competition with immobilised ligand",1 µM,75
COc1cnc(Nc2cccc(S(N)(=O)=O)c2)nc1N1CCN(c2ccccc2)CC1,"binding, competition with immobilised ligand",1 µM,75
Cc1nc(C2CCN(C(=O)c3ccc(OC(F)(F)F)cc3N)CC2)c2ncc(N3CCN(C)CC3)cc2n1,"cell-free assay, competition with immobilised ligand",1 µM,100
COc1ncc2cc3ccccc3nc2c1C#N,"cell-free assay, competition with immobilised ligand",5 µM,100
N[C@@H]1CCN(c2nccc(-c3cnn4ncccc34)n2)C1,binding,1 µM,100
CN(C)c1ncnc(-c2ccc3nc(Nc4cc(CN5CCN(C(=O)CC(F)(F)F)CC5)ccn4)[nH]c3c2)c1Cl,"cell-free assay, competition with immobilised ligand",1 µM,69
CN(c1nccc(-c2cnn3ncccc23)n1)C1CC1,binding,1 µM,100
c1cncc(-c2cccc(Nc3nccc(NC4CCCCC4)n3)c2)c1,"binding, competition with immobilised ligand",10 µM,97
O=C(NCc1ncc(C(F)(F)F)cc1Cl)c1ccc2c(c1)C1(CCS(=O)(=O)CC1)[C@H](C1CC1)N2S(=O)(=O)c1ccc(F)cc1,"cell-free assay, competition with immobilised ligand",1 µM,84
COc1ccnn2ncc(-c3ccnc(N(C)C)n3)c12,binding,1 µM,49
O=C1NC(c2ccccn2)Sc2ccccc21 (stereo not drawn),"cell-free assay, competition with immobilised ligand",1 µM,89
CN(C)c1ncc(F)c(-c2cnn3ncccc23)n1,binding,1 µM,74
O=C(Nc1c[nH]nc1C(=O)NC1CCNCC1)c1cc(F)cc(F)c1,"binding, competition with immobilised ligand",1 µM,67
CCN1CCN(Cc2ccc(C(=O)Nc3ccc(C)c(Oc4ccc5c(c4)CC(=O)N5)c3)cc2C(F)(F)F)CC1,"binding, competition with immobilised ligand",1 µM,68
C[C@@H]1CCN(c2nccc(-c3cnn4ncccc34)n2)C1,binding,1 µM,59
Nc1ncc2c(n1)-c1c([nH]c3ccc(C#CC4CC4)cc13)CCCC2,"binding, competition with immobilised ligand",1 µM,53
O=C(c1ccc(Nc2ncc(Cl)c(-c3cc4ccccc4s3)n2)cc1)N1CCC(N2CCCC2)CC1,"binding, competition with immobilised ligand",1 µM,36
CN(C)c1nccc(-c2cnc3ncccn23)n1,binding,1 µM,51
O=C(NCCCN1CCOCC1)c1ccc(Nc2nccc(-c3cc4ccccc4s3)n2)cc1,"binding, competition with immobilised ligand",1 µM,73
CCCOc1ccc([C@@H]2[C@@H](C(=O)O)[C@H](c3ccc4c(c3)OCO4)CN2CC(=O)Nc2c(CC)cccc2CC)cc1,"cell-free assay, competition with immobilised ligand",1 µM,78
